Screening results deposited in PubChem by several laboratories.
This is a sample that favours compounds with a hit; in the whole collection about 1.9% have one here.
beta cell repl – induces beta-cell replication in MIN6 cells; MIN6 cells proliferation, ATPlite luminescence, 48 h; cells starved in 0.2% serum; 100% = growth in 10% serum; proliferation, % at 10 µM; 330,000 compounds, 0.29% hits; AID 2380;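 active = compounds whose signal lies at least 3.5 SD above the mean of all wells on their plate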
V-ATPase pH – yeast V-ATPase proton transport regulation by pHLuorin; S. cerevisiae, pHLuorin cytosolic pH fluorescence; AID 504577; 350,000 compounds, 0.37% hits; response, % at 10 µM; in the data active = response mostly above about 7.3%, no sharp cut-off; inactive = mostly below about 5.4%; also: actives read high
CR mimetic SO – yeast age-related superoxide inhibition as caloric restriction mimetic. S. cerevisiae aged cells, superoxide DHE fluorescence; active compounds read low. superoxide response (% of plate mean), % at 10 µM. 330,000 compounds, 0.18% hits. AID 2690;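 active = superoxide response under a set limit, about three screen SD below normal, cut at about 65% in these data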;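 also: yeast aged for seven days with compound at 30 °C before DHE staining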
Rce1 inhib – blocks yeast Ras-converting enzyme | Q03530 | yeast membranes, quenched prenylated peptide cleavage fluorescence | calls only | 290,000 compounds, 0.27% hits | AID 2563;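 active = fall in fluorescence gain of 50% or more versus controls, with final raw signal at or below 3038400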
T cell HTS – T cell immune modulators affecting CD8 T cell-vesicle binding; response (vesicle binding), % at 7 µM; 2C CD8+ T cell-vesicle binding, flow cytometry; active compounds read low; 330,000 compounds, 0.068% hits;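 active = response, share of CD8 T cells binding vesicles, and their 90th percentile fluorescence all below set limits, cut at about 80% in these data, passing the limit was not always enough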;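 also: values below 100% mean blocked vesicle binding to the CD8+ T cells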
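Material: 2C TCR transgenic mouse naive CD8+ T cells, MACS-purified. Also added: QL9-charged Drosophila Ld/ICAM-1/B7-1 vesicles. Timing: binding 1.5 h at 37 °C. Measured by: high-throughput flow cytometry with anti-B7-1 and anti-CD8 staining. Read-out: percent CD8+ FL2 mean versus row control. Controls: Unloaded micro-vesicles (low), QL9 vesicles with 0.7% DMSO (high).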
KLK7 zymogen act – activates the human kallikrein-7 zymogen. P49862. purified proKLK7, EDANS-DABCYL substrate fluorescence; 100% is mature enzyme control, 0% vehicle. activation, % at 7 µM. 370,000 compounds, 0.9% hits. AID 652039;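 active = activation above the mean of all tested compounds plus 3 SD, computed per campaign excluding outliers beyond control limits, cut at about 13% in these data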
Target sequence (P49862 whole entry, looked up): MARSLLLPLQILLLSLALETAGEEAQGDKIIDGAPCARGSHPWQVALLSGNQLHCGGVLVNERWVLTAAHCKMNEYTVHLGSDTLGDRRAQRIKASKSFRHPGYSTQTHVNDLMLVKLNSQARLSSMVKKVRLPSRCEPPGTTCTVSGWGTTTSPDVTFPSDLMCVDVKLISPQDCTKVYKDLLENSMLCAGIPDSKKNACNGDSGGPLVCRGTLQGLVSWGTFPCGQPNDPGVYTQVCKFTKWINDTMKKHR
KLK7 act conf – confirmation of human kallikrein-7 zymogen activators | shares compounds with KLK7 zymogen act | purified proKLK7, EDANS-DABCYL substrate fluorescence; scaled: vehicle 0, mature enzyme 100 | activation, % at 7 µM | 3,200 compounds, 68% hits;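 active = activation, as change over the incubation, above the mean of all tested compounds plus 3 SD, cut at about 13% in these data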
EDANS interfere – optically interferes with EDANS-DABCYL signal, flagging KLK7 hits; EDANS-DABCYL substrate fluorescence interference, no enzyme, 4 h; solvent 0%, active enzyme control 100%; 3,200 compounds, 80% hits; AID 686952; shares compounds with KLK7 zymogen act; activation, % at 7 µM;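 active = activation above the all-compound mean plus 3 SD, ignoring values outside control-based bounds, cut at about 4.8% in these data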;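 also: value is the 4 h activation minus the activation read at time zero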
K7 EDANS ctr – counter-screen for kallikrein-7 activators: EDANS-DABCYL interference, dose response | AID 720493 | EC50, µM | 250 compounds, 20% hits | shares compounds with KLK7 zymogen act | EDANS-DABCYL peptide fluorescence interference, no enzyme;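 active = compounds that raise the fluorescence signal in this interference counterscreen, with EC50 at or below 10 µM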;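 also: intact quenched peptide substrate alone read at 355 nm excitation and 520 nm emission; signal is fluorescence gain from T0 to T4 after four hours at room temperature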
A number is an active result; . = inactive; / = no result shown.

SMILES	beta cell repl	V-ATPase pH	CR mimetic SO	Rce1 inhib	T cell HTS	KLK7 zymogen act	KLK7 act conf	EDANS interfere	others
O=C(CCS(=O)(=O)Cc1ccccc1F)NCCc1ccc(Cl)cc1	.	.	.	.	.	.	/	/
O=C(Oc1ccc2ccc(=O)oc2c1)c1ccc([N+](=O)[O-])cc1	.	.	.	.	.	45	593	573
CC(=O)c1ccc(-c2ccc(C(=O)N3CCN(c4ccc(F)cc4)CC3)o2)cc1	.	.	.	.	.	.	/	/
COCCCNC(=O)/C(C#N)=C/c1c(N2CCN(C)CC2)nc2ccccn2c1=O	.	.	.	.	.	17	.	12
COc1ccc(NC(=O)COc2ccc(/C=C/c3cc[n+](C)cc3)cc2OC)cc1	.	.	.	.	.	31	64	68
CS(=O)(=O)Nc1ccc(C(=O)Nc2ccc3ccccc3c2)cc1	.	.	.	.	.	12.6	.	.
C=CCN(C)CC#Cc1ccc(F)cc1	/	/	/	/	/	.	/	/
CCOC(=O)N1CCC(N2C(=O)c3ccccc3C2Nc2ccc3c(C)cc(=O)oc3c2)CC1 (stereo unspecified)	.	.	.	.	.	36.0	.	.
O=C1c2ccccc2NC(c2ccccc2F)N1NS(=O)(=O)c1ccccc1 (stereo unspecified)	.	.	.	.	.	19.0	.	6.8
CC(NC(=O)OC(C)(C)C)C(=O)Oc1ccc2ccc(=O)oc2c1 (stereo unspecified)	.	.	.	/	.	89	466	445
Cn1c(=O)n(C)c2cc(NC(=O)c3ccccc3NS(C)(=O)=O)ccc21	.	.	.	.	.	.	/	/
COC(CNC(=O)c1ccc2nc3ccccc3c(=O)n2c1)OC	.	.	.	.	.	27.9	61.6	68.4
CCNC(=O)N(C)[C@H]1C[C@H]2c3[nH]c4ccccc4c3CCN2C[C@H]1[C@H](C)O	/	/	/	/	/	17	.	.
CN1C(=S)SC2CS(=O)(=O)CC21C (stereo unspecified)	.	.	.	.	.	.	/	/
CN1CCN(C(=O)c2cn(-c3ccccc3)nc2-c2cccs2)CC1	.	.	.	.	.	.	/	/
CC(NC(=O)c1ccc(Cl)cc1)C(=O)NC1=NCCS1 (stereo unspecified)	.	.	.	.	.	.	/	/
CN(C(=O)C1CC1)C1CCS(=O)(=O)C1 (stereo unspecified)	.	.	.	.	.	.	/	/
COc1ccccc1C(C)NCC(=O)NCC(=O)Nc1ccc(F)c(F)c1F (stereo unspecified)	.	.	.	.	.	.	/	/
CCCc1cc(NCCCN(C)C)n2c(nc3ccccc32)c1C#N	.	.	.	.	.	83.4	.	20.4
CCCCOC(=O)Oc1ccc2c(=O)c(Oc3cccc(C)c3)coc2c1	.	.	.	.	.	43	85	65	K7 EDANS ctr=8.2
O=C1CN(S(=O)(=O)c2ccc(F)cc2)CCN1	.	.	.	/	.	.	/	/
CCc1ccc2oc(C(=O)N3CCN(c4ccc(OC)cc4)CC3)cc(=O)c2c1	.	.	.	.	/	.	/	/
O=C(N[C@H](Cc1ccccc1)C(=O)NCc1ccc(OC(F)(F)F)cc1)[C@H]1O[C@@H](n2ccc(=O)[nH]c2=O)[C@H](O)[C@@H]1O	/	/	/	/	/	.	/	/
N#C/C(=C(/O)CCCl)c1ccccn1	.	.	.	.	.	208.6	389.0	395.1
Cc1cc(NC(=O)COC(=O)C2CC(=O)N(c3ccccc3)C2)no1 (stereo unspecified)	.	.	.	/	.	.	/	/
CN1C(=O)c2ccccc2N(C)C1c1ccc2c(c1)OCO2 (stereo unspecified)	.	.	.	/	.	19	22	18	K7 EDANS ctr=.
CC(C)(C)C(=O)Oc1ccc2cc(-c3ccc4ccccc4n3)c(=O)oc2c1	.	.	.	.	.	.	/	/
COc1ccc(Br)cc1/C=N/n1c(COc2ccccc2)n[nH]c1=S	.	.	.	.	.	.	/	/
Cc1ccc2nc3c(cc(C(N)=S)c(=N)n3CCCOC(C)C)c(=O)n2c1	.	.	.	.	.	14	.	.
